Measured values from ChEMBL document CHEMBL3352336, “Discovery libraries targeting the major enzyme classes: the serine hydrolases” (Bioorg Med Chem Lett, 2014).

Experiments:
[1] = Retention time of the compound; format: physicochemical
[2] = target: T1, Fatty-acid amide hydrolase 1 (Rattus norvegicus, UniProt P97612); experiment: Inhibition of recombinant rat FAAH preincubated for 3 hrs
T1 sequence (P97612 whole entry): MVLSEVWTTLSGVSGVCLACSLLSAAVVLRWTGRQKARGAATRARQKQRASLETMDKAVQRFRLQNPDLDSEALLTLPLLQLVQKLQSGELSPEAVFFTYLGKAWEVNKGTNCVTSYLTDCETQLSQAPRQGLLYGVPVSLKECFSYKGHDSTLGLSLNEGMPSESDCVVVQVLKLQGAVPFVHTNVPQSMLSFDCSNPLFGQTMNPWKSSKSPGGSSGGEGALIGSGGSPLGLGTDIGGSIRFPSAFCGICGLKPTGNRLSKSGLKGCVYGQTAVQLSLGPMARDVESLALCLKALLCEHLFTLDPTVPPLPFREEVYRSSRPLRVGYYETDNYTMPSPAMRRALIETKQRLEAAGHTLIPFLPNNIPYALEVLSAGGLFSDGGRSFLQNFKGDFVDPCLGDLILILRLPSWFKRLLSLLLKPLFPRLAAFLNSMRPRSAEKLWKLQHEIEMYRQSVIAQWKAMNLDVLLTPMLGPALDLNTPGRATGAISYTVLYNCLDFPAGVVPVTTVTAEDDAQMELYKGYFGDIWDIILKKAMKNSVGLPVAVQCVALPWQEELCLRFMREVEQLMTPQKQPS
In short: (§1)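 Recombinant FAAH (rFAAH) was preincubated with the inhibitor for 3 h before activity was measured. Results are reported as an apparent Ki in nM.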

[3] = target: T1, Fatty-acid amide hydrolase 1; experiment: Irreversible inhibition of recombinant rat FAAH preincubated for 3 hrs; in short: as §1

Row | Retention_time [1] | Ki [2] | Ki [3] | Compound
1 | 3.876 min |  |  | Cc1cnn(C(=O)NCc2ccc(OCc3ccccc3)cc2)c1
2 | 4.159 min |  |  | O=C(OCCCCCc1ccccc1)n1cccn1
3 | 3.713 min | 550 nM |  | Cc1cnn(C(=O)NCCCCc2ccccc2)c1
4 | 3.895 min |  |  | O=C(Nc1ccc2ccccc2c1)n1cccn1
5 | 4.199 min | > 5000 nM |  | O=C(CCCCCc1ccccc1)n1cccn1
6 | 3.9 min |  |  | N#Cc1cnn(C(=O)Oc2ccc3ccccc3c2)c1
7 | 3.96 min |  |  | O=C(Oc1ccc2ccccc2c1)n1cccn1
8 | 3.907 min |  |  | Cc1cnn(C(=O)NCc2ccc(-c3ccccc3)cc2)c1
9 | 3.689 min |  |  | N#Cc1cnn(C(=O)OCc2ccc3ccccc3c2)c1
10 | 3.687 min |  |  | Cc1cnn(C(=O)CCCCc2ccccc2)c1
11 | 3.702 min |  |  | N#Cc1cnn(C(=O)CCCCc2ccccc2)c1
12 | 3.824 min | 80 nM |  | N#Cc1cnn(C(=O)N2CCCCC2)c1
13 | 4.201 min | 250 nM |  | Cc1cnn(C(=O)N2CCN(Cc3ccccc3)CC2)c1
14 | 3.992 min |  |  | Cc1cnn(C(=O)NCc2ccc(Oc3ccccc3)cc2)c1
15 | 3.906 min |  |  | N#Cc1cnn(C(=O)Cc2ccc3ccccc3c2)c1
16 | 3.905 min |  |  | O=C(OCc1ccc(OCc2ccccc2)cc1)n1cccn1
17 | 4.11 min |  |  | Cc1ccc(CNC(=O)n2cc(C)cn2)cc1
18 | 3.616 min |  |  | Cc1cnn(C(=O)NCCCc2ccccc2)c1
19 | 3.899 min |  |  | Cc1cnn(C(=O)OCc2ccc(Oc3ccccc3)cc2)c1
20 | 3.69 min |  |  | Cc1cnn(C(=O)OCCCc2ccccc2)c1
21 | 3.784 min | 850 nM |  | Cc1cnn(C(=O)N2CCN(C(=O)OC(C)(C)C)CC2)c1
22 | 4.103 min |  |  | N#Cc1cnn(C(=O)OCc2ccc(-c3ccccc3)cc2)c1
23 | 4.1 min |  |  | O=C(Cc1ccc(-c2ccccc2)cc1)n1cccn1
24 | 4.102 min |  |  | Cc1cnn(C(=O)OCc2ccc(-c3ccccc3)cc2)c1

Row | Retention_time [1] | Ki [2] | Ki [3] | Compound
25 | 3.987 min |  |  | O=C(NCc1ccc(Oc2ccccc2)cc1)n1cccn1
26 | 3.896 min |  |  | O=C(NCc1ccc(OCc2ccccc2)cc1)n1cccn1
27 | 3.791 min |  |  | CN(CCN(C)C(=O)n1cc(C#N)cn1)C(=O)OC(C)(C)C
28 | 3.484 min | 750 nM |  | O=C(N1CCCCC1)n1cccn1
29 | 3.933 min | > 1000 nM |  | Cc1cnn(C(=O)N2CCCCC2)c1
30 | 3.467 min |  |  | Cc1cnn(C(=O)Cc2ccc(-c3ccccc3)cc2)c1
31 | 3.959 min |  |  | Cc1cnn(C(=O)N2CCCN(C(=O)OC(C)(C)C)CC2)c1
32 | 3.899 min | 170 nM |  | Cc1cnn(C(=O)N2CCN(Cc3ccc(-c4ccccc4)cc3)CC2)c1
33 | 3.992 min |  |  | Cc1cnn(C(=O)Cc2ccc3ccccc3c2)c1
34 | 3.897 min | 12 nM |  | O=C(N1CCN(Cc2ccc(-c3ccccc3)cc2)CC1)n1cccn1
35 | 3.998 min | > 5000 nM |  | N#Cc1cnn(C(=O)CCCCCc2ccccc2)c1
36 | 3.927 min |  |  | N#Cc1cnn(C(=O)OCCCc2ccccc2)c1
37 | 3.927 min |  | 0.1 nM | N#Cc1cnn(C(=O)N2CCN(Cc3ccc(Oc4ccccc4)cc3)CC2)c1
38 | 3.987 min |  | 210 nM | Cc1cnn(C(=O)N2CCN(Cc3ccc(Oc4ccccc4)cc3)CC2)c1
39 | 4.104 min |  |  | Cc1cnn(C(=O)OCCCCCc2ccccc2)c1
40 | 3.788 min |  |  | O=C(Cc1ccc2ccccc2c1)n1cccn1
41 | 3.9 min |  |  | Cc1cnn(C(=O)Nc2ccc3ccccc3c2)c1
42 | 4.008 min |  |  | O=C(OCc1ccc2ccccc2c1)n1cccn1
43 | 4.104 min |  |  | Cc1ccc(CNC(=O)n2cccn2)cc1
44 | 3.746 min | 42 nM |  | N#Cc1cnn(C(=O)NCCCCc2ccccc2)c1
45 | 3.998 min |  |  | Cc1cnn(C(=O)OCc2ccc3ccccc3c2)c1
46 | 3.969 min |  |  | Cc1cnn(C(=O)N(C)CCN(C)C(=O)OC(C)(C)C)c1
47 | 3.988 min | > 5000 nM |  | Cc1cnn(C(=O)OCCCCc2ccccc2)c1
48 | 3.787 min | 0.16 nM |  | N#Cc1cnn(C(=O)N2CCN(Cc3ccc(OCc4ccccc4)cc3)CC2)c1

Row | Retention_time [1] | Ki [2] | Ki [3] | Compound
49 | 4.122 min |  |  | Cc1ccc(COC(=O)n2cc(C)cn2)cc1
50 | 4.243 min |  |  | Cc1cnn(C(=O)NCc2ccc3ccccc3c2)c1
51 | 3.915 min |  | 0.16 nM | N#Cc1cnn(C(=O)N2CCN(Cc3ccc4ccccc4c3)CC2)c1
52 | 3.877 min | 0.19 nM |  | N#Cc1cnn(C(=O)N2CCN(Cc3ccc(-c4ccccc4)cc3)CC2)c1
53 | 3.844 min |  | 0.29 nM | O=C(N1CCN(Cc2ccc3ccccc3c2)CC1)n1cc(I)cn1
54 | 3.92 min | 340 nM |  | CC(C)(C)OC(=O)N1CCN(C(=O)n2cccn2)CC1
55 | 3.955 min | 290 nM |  | O=C(NCCCCc1ccccc1)n1cccn1
56 | 4.011 min |  |  | O=C(NCCCCCc1ccccc1)n1cccn1
57 | 3.988 min |  |  | Cc1ccc(COC(=O)n2cc(C#N)cn2)cc1
58 | 3.977 min |  |  | N#Cc1cnn(C(=O)Cc2ccc(-c3ccccc3)cc2)c1
59 | 3.915 min |  |  | N#Cc1cnn(C(=O)NCCCc2ccccc2)c1
60 | 3.896 min |  | 130 nM | Cc1cnn(C(=O)N2CCN(Cc3ccc4ccccc4c3)CC2)c1
61 | 3.894 min | 180 nM |  | O=C(N1CCN(Cc2ccccc2)CC1)n1cccn1
62 | 3.791 min |  | 9.8 nM | O=C(N1CCN(Cc2ccc3ccccc3c2)CC1)n1cccn1
63 | 3.91 min |  |  | Cc1cnn(C(=O)OCc2ccc(OCc3ccccc3)cc2)c1
64 | 3.989 min |  | 0.47 nM | O=C(N1CCN(Cc2ccc3ccccc3c2)CC1)n1cc(Br)cn1
65 | 4.274 min |  |  | N#Cc1cnn(C(=O)OCCCCCc2ccccc2)c1
66 | 3.899 min | 100 nM |  | Cc1cnn(C(=O)N2CCN(Cc3ccc(OCc4ccccc4)cc3)CC2)c1
67 | 3.884 min |  |  | CN(CCN(C)C(=O)n1cccn1)C(=O)OC(C)(C)C
68 | 3.762 min | 210 nM |  | N#Cc1cnn(C(=O)OCCCCc2ccccc2)c1
69 | 4.178 min |  |  | Cc1cnn(C(=O)NCCCCCc2ccccc2)c1
70 | 3.669 min |  |  | O=C(OCCCc1ccccc1)n1cccn1
71 | 3.893 min |  | 9.2 nM | O=C(N1CCN(Cc2ccc(Oc3ccccc3)cc2)CC1)n1cccn1
72 | 3.989 min |  |  | O=C(NCCCc1ccccc1)n1cccn1

Row | Retention_time [1] | Ki [2] | Ki [3] | Compound
73 | 3.92 min |  |  | N#Cc1cnn(C(=O)OCc2ccc(Oc3ccccc3)cc2)c1
74 | 3.977 min |  |  | O=C(CCCCc1ccccc1)n1cccn1
75 | 4.106 min |  |  | O=C(NCc1ccc2ccccc2c1)n1cccn1
76 | 4.125 min |  |  | N#Cc1cnn(C(=O)NCCCCCc2ccccc2)c1
77 | 4.2 min | > 5000 nM |  | Cc1cnn(C(=O)CCCCCc2ccccc2)c1
78 | 3.929 min | 10 nM |  | O=C(N1CCN(Cc2ccc(OCc3ccccc3)cc2)CC1)n1cccn1
79 | 3.897 min |  |  | N#Cc1cnn(C(=O)NCc2ccc(-c3ccccc3)cc2)c1
80 | 4.022 min |  |  | N#Cc1cnn(C(=O)NCc2ccc(Oc3ccccc3)cc2)c1
81 | 3.899 min | 75 nM |  | N#Cc1cnn(C(=O)N2CCN(Cc3ccccc3)CC2)c1
82 | 3.999 min |  |  | O=C(OCc1ccc(-c2ccccc2)cc1)n1cccn1
83 | 3.779 min | 710 nM |  | O=C(OCCCCc1ccccc1)n1cccn1
84 | 3.946 min | 55 nM |  | CC(C)(C)OC(=O)N1CCN(C(=O)n2cc(C#N)cn2)CC1
85 | 3.97 min |  |  | Cc1ccc(CNC(=O)n2cc(C#N)cn2)cc1
86 | 3.912 min |  |  | N#Cc1cnn(C(=O)OCc2ccc(OCc3ccccc3)cc2)c1
87 | 3.965 min |  |  | N#Cc1cnn(C(=O)Nc2ccc3ccccc3c2)c1
88 | 3.877 min |  |  | N#Cc1cnn(C(=O)NCc2ccc(OCc3ccccc3)cc2)c1
89 | 3.989 min |  |  | O=C(OCc1ccc(Oc2ccccc2)cc1)n1cccn1
90 | 3.944 min |  |  | O=C(NCc1ccc(-c2ccccc2)cc1)n1cccn1
91 | 3.954 min |  |  | Cc1cnn(C(=O)Oc2ccc3ccccc3c2)c1
92 | 3.518 min |  |  | CC(C)(C)OC(=O)N1CCCN(C(=O)n2cccn2)CC1
93 | 4.1 min |  |  | Cc1ccc(COC(=O)n2cccn2)cc1
94 | 4.14 min |  |  | N#Cc1cnn(C(=O)NCc2ccc3ccccc3c2)c1
95 | 3.792 min |  |  | CC(C)(C)OC(=O)N1CCCN(C(=O)n2cc(C#N)cn2)CC1
96 | 3.999 min |  | 0.36 nM | COC(=O)c1cnn(C(=O)N2CCN(Cc3ccc4ccccc4c3)CC2)c1
